Reference: ChEMBL document CHEMBL3414544, “PAINS in the assay: chemical mechanisms of assay interference and promiscuous enzymatic inhibition observed during a sulfhydryl-scavenging HTS” (J Med Chem, 2015)
Calls of active or inactive are those of the source.

How the values were obtained:
[1] = Fluorescence quenching in HTS buffer with 20 uM 7-diethylamino-3-(4'-maleimidyl-phenyl)-4-methylcoumarin assessed as fluorescence signal reduction at 10 uM after 10 mins; type: physicochemical
[2] = target: Histone acetyltransferase GCN5 (Saccharomyces cerevisiae S288c, UniProt Q03330); assay: Inhibition of yeast histone acetyltransferase Gcn5-Ada2-Ada3 complex using tetramer and [3H]-acetyl-CoA assessed as acetate incorporation after 30 mins by liquid scintillation counting
Chain of Histone acetyltransferase GCN5 (Q03330 whole entry): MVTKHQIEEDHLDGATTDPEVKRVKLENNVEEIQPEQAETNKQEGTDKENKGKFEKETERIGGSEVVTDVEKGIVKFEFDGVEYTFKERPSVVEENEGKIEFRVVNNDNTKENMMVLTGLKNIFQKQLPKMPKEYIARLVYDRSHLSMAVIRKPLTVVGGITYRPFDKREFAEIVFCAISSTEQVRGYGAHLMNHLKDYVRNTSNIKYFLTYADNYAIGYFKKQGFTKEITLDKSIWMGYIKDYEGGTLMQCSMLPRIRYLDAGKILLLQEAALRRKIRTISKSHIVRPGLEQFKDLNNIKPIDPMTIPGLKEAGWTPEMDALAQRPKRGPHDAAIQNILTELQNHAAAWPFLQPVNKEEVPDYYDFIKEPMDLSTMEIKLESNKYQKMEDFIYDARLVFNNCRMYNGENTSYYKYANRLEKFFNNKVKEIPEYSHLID

[3] = target: T1, Histone acetyltransferase p300 (Homo sapiens, UniProt Q09472); assay: Inhibition of recombinant histone acetyltransferase p300 (unknown origin) using dH3-H4 tetramer and [3H]-acetyl-CoA assessed as acetate incorporation after 5 mins by liquid scintillation counting in presence of 1 mM DTT
T1 sequence (Q09472 whole entry): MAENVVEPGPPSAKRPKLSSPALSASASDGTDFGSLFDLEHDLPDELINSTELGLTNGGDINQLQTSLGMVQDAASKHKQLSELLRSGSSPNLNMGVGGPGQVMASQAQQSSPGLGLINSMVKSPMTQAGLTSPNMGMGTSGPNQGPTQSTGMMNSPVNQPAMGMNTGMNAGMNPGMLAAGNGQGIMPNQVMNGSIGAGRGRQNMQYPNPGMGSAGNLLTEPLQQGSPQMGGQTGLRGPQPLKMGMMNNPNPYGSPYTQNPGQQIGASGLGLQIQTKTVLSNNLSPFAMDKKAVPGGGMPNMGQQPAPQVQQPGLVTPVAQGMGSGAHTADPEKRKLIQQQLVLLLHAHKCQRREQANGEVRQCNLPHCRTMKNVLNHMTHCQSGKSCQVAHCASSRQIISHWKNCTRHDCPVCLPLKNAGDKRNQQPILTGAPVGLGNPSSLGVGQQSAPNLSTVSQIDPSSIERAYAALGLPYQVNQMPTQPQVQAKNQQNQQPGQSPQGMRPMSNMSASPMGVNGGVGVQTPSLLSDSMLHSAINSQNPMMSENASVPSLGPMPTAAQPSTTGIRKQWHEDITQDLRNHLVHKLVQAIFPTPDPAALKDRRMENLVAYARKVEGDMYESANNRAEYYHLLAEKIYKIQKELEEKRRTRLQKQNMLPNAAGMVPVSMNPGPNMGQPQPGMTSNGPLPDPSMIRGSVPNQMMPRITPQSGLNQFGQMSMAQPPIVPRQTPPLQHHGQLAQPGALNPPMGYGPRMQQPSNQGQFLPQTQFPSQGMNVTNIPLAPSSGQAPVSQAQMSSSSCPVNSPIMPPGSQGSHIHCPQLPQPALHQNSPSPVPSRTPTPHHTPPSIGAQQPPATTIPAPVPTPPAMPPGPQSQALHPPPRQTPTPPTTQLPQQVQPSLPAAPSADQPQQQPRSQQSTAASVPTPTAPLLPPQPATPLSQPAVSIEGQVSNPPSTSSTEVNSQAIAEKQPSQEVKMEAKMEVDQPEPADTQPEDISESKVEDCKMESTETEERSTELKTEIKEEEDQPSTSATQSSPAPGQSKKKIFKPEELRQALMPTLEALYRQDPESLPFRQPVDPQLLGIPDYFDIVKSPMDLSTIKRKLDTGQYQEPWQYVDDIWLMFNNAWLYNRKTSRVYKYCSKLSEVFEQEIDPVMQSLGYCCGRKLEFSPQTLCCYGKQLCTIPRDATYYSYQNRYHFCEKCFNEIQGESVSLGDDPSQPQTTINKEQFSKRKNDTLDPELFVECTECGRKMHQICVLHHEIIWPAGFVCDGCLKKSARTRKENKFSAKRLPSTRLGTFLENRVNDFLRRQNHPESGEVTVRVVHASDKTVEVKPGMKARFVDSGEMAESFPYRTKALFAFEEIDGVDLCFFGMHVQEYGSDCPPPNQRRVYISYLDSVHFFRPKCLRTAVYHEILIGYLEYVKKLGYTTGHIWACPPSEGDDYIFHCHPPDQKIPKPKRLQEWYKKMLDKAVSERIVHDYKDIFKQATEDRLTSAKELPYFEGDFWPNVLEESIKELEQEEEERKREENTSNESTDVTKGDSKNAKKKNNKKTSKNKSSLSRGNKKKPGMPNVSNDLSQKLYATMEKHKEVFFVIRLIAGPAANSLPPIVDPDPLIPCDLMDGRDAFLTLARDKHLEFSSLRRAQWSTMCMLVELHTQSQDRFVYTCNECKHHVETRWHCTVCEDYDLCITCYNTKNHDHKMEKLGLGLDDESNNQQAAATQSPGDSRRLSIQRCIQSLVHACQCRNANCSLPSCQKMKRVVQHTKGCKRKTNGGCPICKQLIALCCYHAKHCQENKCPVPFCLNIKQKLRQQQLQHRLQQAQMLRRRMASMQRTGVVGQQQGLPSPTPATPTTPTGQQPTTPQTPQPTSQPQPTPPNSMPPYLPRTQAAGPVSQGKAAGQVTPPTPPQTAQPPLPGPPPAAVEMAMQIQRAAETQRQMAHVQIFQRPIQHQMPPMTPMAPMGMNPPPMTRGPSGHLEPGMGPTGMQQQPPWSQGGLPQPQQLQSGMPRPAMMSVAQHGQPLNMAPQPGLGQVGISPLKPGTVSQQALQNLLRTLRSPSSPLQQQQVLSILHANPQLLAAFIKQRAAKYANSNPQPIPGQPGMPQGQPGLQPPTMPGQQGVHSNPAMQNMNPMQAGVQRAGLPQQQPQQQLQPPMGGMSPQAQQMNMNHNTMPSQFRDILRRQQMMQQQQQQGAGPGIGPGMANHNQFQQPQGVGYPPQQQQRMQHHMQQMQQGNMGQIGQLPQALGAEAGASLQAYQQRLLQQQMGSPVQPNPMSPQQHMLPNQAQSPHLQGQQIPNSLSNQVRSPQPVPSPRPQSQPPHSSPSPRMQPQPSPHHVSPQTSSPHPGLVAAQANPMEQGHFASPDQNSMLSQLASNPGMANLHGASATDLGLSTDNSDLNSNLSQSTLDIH

[4] = target: T2, Histone acetyltransferase RTT109 (Saccharomyces cerevisiae (strain ATCC 204508 / S288c) (Baker's yeast)) (UniProt Q07794); assay: Inhibition of Vps75-stimulated recombinant Saccharomyces cerevisiae histone acetyltransferase Rtt109 assessed as H3K27 acetylated product at […] after 45 mins by Slot bolt inhibiton assay
T2 sequence (whole entry): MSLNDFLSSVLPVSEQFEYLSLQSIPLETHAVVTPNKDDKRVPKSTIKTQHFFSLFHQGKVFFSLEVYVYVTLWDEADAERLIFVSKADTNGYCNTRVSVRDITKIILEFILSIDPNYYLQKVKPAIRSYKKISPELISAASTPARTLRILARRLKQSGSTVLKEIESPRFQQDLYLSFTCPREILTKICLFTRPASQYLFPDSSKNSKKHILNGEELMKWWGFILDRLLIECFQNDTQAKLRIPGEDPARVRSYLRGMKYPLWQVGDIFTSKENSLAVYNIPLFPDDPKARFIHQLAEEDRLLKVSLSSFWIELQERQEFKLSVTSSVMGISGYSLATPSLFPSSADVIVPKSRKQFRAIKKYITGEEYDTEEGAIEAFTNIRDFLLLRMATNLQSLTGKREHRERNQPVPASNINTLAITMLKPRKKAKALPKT

[5] = target: T1, Histone acetyltransferase p300; assay: Inhibition of recombinant histone acetyltransferase p300 (unknown origin) using dH3-H4 tetramer and [3H]-acetyl-CoA assessed as acetate incorporation […] by liquid scintillation counting
[6] = Fluorescence quenching in HTS buffer with […] CoA assessed as fluorescence signal reduction at 10 uM after 10 mins; type: physicochemical
[7] = Fluorescence quenching in HTS buffer assessed as fluorescence signal reduction at 10 uM after 10 mins; type: physicochemical
[8] = target: T2, Histone acetyltransferase RTT109 (Saccharomyces cerevisiae (strain ATCC 204508 / S288c) (Baker's yeast)); assay: Inhibition of Vps75-stimulated recombinant Saccharomyces cerevisiae histone acetyltransferase Rtt109 assessed as H3K56 acetylated product at […] after 45 mins by Slot bolt inhibiton assay
[9] = target: Histone acetyltransferase GCN5 (Saccharomyces cerevisiae S288c) (UniProt Q03330); assay: Inhibition of yeast histone acetyltransferase Gcn5-Ada2-Ada3 complex using tetramer and [3H]-acetyl-CoA assessed as acetate incorporation […] by liquid scintillation counting in presence of 1 mM DTT
Chain of Histone acetyltransferase GCN5 (Saccharomyces cerevisiae S288c) (Q03330 whole entry): as the sequence (Q03330 whole entry) above

[10] = Fluorescence quenching assessed as fluorescence signal reduction at 10 uM after 10 mins; type: physicochemical
Outline: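 CPM (20 μM final) and CoA (5 μM final) reacted to completion in assay buffer (stable plateau, usually ~5 min); adduct solution added to wells preplated with compound; shaken 5 min, equilibrated 5 min at room temperature; fluorescence intensity read as percent signal reduction versus DMSO controls. Flagged as quencher at >20% signal reduction at 10 μM final compound.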

[11] = target: T2, Histone acetyltransferase RTT109 (Saccharomyces cerevisiae (strain ATCC 204508 / S288c) (Baker's yeast)); assay: Inhibition of Vps75-stimulated recombinant Saccharomyces cerevisiae histone acetyltransferase Rtt109 using [3H]-acetyl-CoA assessed as acetate incorporation […] by liquid scintillation counting in presence of 1 mM DTT
[12] = target: T3, Histone acetyltransferase RTT109 (Saccharomyces cerevisiae (strain ATCC 204508 / S288c) (Baker's yeast), UniProt Q07794); assay: Inhibition of Vps75-stimulated recombinant Saccharomyces cerevisiae histone acetyltransferase Rtt109 using Asf1-dH3-H4 as substrate assessed as coenzyme A production after 45 mins by CPM based HTS assay
T3 sequence (Q07794 whole entry): T2 sequence (whole entry)
Outline: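 Recombinant Rtt109–Vps75 at 50 nM, with Asf1–dH3–H4 as substrate and acetyl-CoA as acetyl donor. Buffer contained freshly prepared 0.01% Triton X-100. The CoA product was detected by fluorescence of its CPM adduct. Plates had Z′ ≥0.5. IC50 came from a four-parameter variable-slope fit.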

[13] = target: T3, Histone acetyltransferase RTT109; assay: Inhibition of Vps75-stimulated recombinant Saccharomyces cerevisiae histone acetyltransferase Rtt109 using [3H]-acetyl-CoA assessed as acetate incorporation after 30 mins by liquid scintillation counting

Row | SMILES | Activity [1] | IC50 ([2]; read-out: IC50) | Activity [3] | Activity [4] | IC50 ([5]; read-out: IC50) | Activity [6] | Activity [7] | Activity [8] | Activity [9] | Activity [10] | Activity [11] | IC50 [12] | IC50 ([13]; read-out: IC50) | IC50 ([12]; read-out: IC50) | IC50 [2] | IC50 [5] | IC50 [13]
1 | COc1ccc(-c2nnc(SC3CC(=O)N(c4ccc(Cl)cc4)C3=O)[nH]2)cc1 (stereo unspecified) | Not Active | 6700 nM | Active | Active | 2800 nM | Not Active | Not Active | Active | Active | Not Active | Active | – | – | – | – | – | –
2 | CNc1nc(-c2ccccc2)[n+](-c2ccc(C)cc2)s1.[Br-] | Not Active | 8100 nM | Active | Active | 2000 nM | Not Active | Not Active | Active | Active | Not Active | Active | – | – | – | – | – | –
3 | O=S(=O)(Nc1cc(Sc2nc[nH]n2)c(O)c2ccccc12)c1ccc(Br)cc1 | Not Active | 5200 nM | Active | Active | 1100 nM | Not Active | Not Active | Active | Active | Not Active | Active | – | – | – | – | – | –
4 | O=C(O)CSc1cc(NS(=O)(=O)c2ccc(Br)cc2)c2ccccc2c1O | Active | 1200 nM | Active | – | 330 nM | Not Active | Not Active | – | Active | Not Active | – | Not Active | 130 nM | – | – | – | –
5 | C=C(C)[C@@H](CC=C(C)C)C[C@@]12C[C@@H](CC=C(C)C)C(C)(C)[C@@](CC=C(C)C)(C(=O)C(C(=O)c3ccc(O)c(O)c3)=C1O)C2=O [GARCINOL] | – | 2600 nM | inactive | – | 1700 nM | – | – | – | inactive | – | inactive | – | – | – | – | – | –
6 | Cc1ccc(-c2nc(N)s[n+]2-c2ccccc2)cc1.[Br-] | Not Active | 5300 nM | Active | Active | 1800 nM | Not Active | Not Active | Active | Active | Not Active | Active | – | – | – | – | – | –
7 | O=S1(=O)C=C(Sc2nnc(-c3ccccc3)o2)c2ccccc21 | Not Active | 11000 nM | Active | Active | 11000 nM | Not Active | Not Active | Active | Active | Not Active | Active | – | – | – | – | – | –
8 | CCN(CC)c1ccc2c(C)c(-c3ccc(N4C(=O)C=CC4=O)cc3)c(=O)oc2c1 | – | 1100 nM | Active | – | 260 nM | – | – | – | Active | – | Active | – | 260 nM | – | – | – | –
9 | O=S1(=O)C=C(Sc2nnc(-c3ccncc3)o2)c2ccccc21 | Not Active | 3700 nM | Active | Active | 6200 nM | Not Active | Not Active | Active | Active | Not Active | Active | – | – | – | – | – | –
10 | O=[N+]([O-])c1c(SCc2ccccc2)cc(Cl)c2nonc12 | Not Active | – | – | Active | – | Not Active | Not Active | Active | – | Not Active | – | – | – | 1700 nM | – | – | –
11 | OC(Cn1cncn1)(Cn1cncn1)c1ccc(F)cc1F [FLUCONAZOLE] | – | – | inactive | – | – | – | – | – | inactive | – | inactive | Not Active | – | – | Not Active | Not Active | Not Active
12 | O=[N+]([O-])c1c(Sc2ncnc3[nH]cnc23)cc(Cl)c2nsnc12 | Not Active | – | – | Active | – | Not Active | Not Active | Active | – | Not Active | – | – | – | 2200 nM | – | – | –
13 | O=S(=O)(C[n+]1sc(Nc2ccccc2)nc1-c1ccccc1)c1ccc2ccccc2c1.[Br-] | Not Active | – | – | inactive | – | Not Active | Not Active | inactive | – | Not Active | – | – | – | 28000 nM | – | – | –
14 | O=[N+]([O-])c1cccc(S(=O)(=O)Nc2cc(SCc3ccccc3)c(O)c3ccccc23)c1 | Not Active | – | – | Active | – | Not Active | Not Active | Active | – | Not Active | – | – | – | 2000 nM | – | – | –
15 | O=S1(=O)C=C(Sc2nnnn2-c2ccccc2)c2ccccc21 | Not Active | 20000 nM | Active | Active | – | Not Active | Not Active | Active | Active | Not Active | Active | – | – | – | – | – | –
16 | O=S(=O)(Nc1cc(Sc2cccc3cccnc23)c(O)c2ccccc12)c1ccccc1 | Not Active | – | – | Active | – | Not Active | Not Active | Active | – | Not Active | – | – | – | 2400 nM | – | – | –
17 | O=S(=O)(Nc1cc(Sc2nc[nH]n2)c(O)c2ccccc12)c1ccccc1 | Not Active | – | – | Active | – | Not Active | Not Active | Active | – | Not Active | – | – | – | 1400 nM | – | – | –
18 | CN(CCO)c1cc(Sc2nnc(-c3ccccc3)o2)c2nonc2c1[N+](=O)[O-] | Not Active | – | – | Active | – | Not Active | Not Active | Active | – | Not Active | – | – | – | 5300 nM | – | – | –
19 | CC(C)(C)c1ccc(S(=O)(=O)Nc2ccc(O)c(Cl)c2)cc1 | Not Active | – | – | inactive | – | Not Active | Not Active | inactive | – | Not Active | – | – | – | 75000 nM | – | – | –
20 | COc1ccc(Nc2nc(-c3ccc(OC)cc3)[n+](CS(=O)(=O)c3ccc(C)cc3)s2)cc1.O=S(=O)([O-])O | Not Active | – | – | Active | – | Not Active | Not Active | Active | – | Not Active | – | – | – | 2700 nM | – | – | –
21 | O=C1C=CC(=O)N1c1cccc(F)c1 | Not Active | – | – | Active | – | Not Active | Not Active | Active | – | Not Active | – | – | – | 6100 nM | – | – | –
22 | O=C1C=CC(=O)N1c1ccc(Br)cc1 | Not Active | – | – | Active | – | Not Active | Not Active | Active | – | Not Active | – | – | – | 3000 nM | – | – | –
